T cruzi growth-1: T. cruzi proliferation inhibition; T. cruzi beta-gal in NIH3T3, GalScreen luminescence, 90 h; inhibition, % at 8.34 µM; hit rate 5.9% among 77,000;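 active = mean inhibition above about 93%, with at least 55% of replicates each passing it, limit read from the data, passing the limit was not always enough; inconclusive = only one of those two conditions holds; inactive = neither condition holds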
GASC1 inh: inhibitors of human demethylase GASC-1 KDM4C; GST-KDM4C 2-372, H3K9me3 peptide, LANCE TR-FRET; inhibition, % at 12.5 µM; hit rate 0.15% among 96,000;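 active = mean replicate inhibition above about 25%, with at least 55% of replicates also reaching it, limit read from the data, passing the limit was not always enough; inconclusive = only one of those two conditions met; inactive = neither condition met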
Target sequence (Q9H3R0 2-372 limits assumed): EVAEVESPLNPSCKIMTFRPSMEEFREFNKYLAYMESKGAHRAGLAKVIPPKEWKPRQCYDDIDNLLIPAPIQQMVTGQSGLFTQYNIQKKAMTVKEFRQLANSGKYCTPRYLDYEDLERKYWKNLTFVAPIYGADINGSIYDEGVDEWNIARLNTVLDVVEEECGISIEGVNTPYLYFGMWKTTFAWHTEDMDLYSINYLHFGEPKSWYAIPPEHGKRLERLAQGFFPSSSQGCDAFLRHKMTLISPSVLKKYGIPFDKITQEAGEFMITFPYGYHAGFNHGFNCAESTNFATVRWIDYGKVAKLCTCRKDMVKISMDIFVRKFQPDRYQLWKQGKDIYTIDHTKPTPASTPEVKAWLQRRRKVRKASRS
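Material: GST-tagged GASC-1 (JMJD2C) catalytic fragment, aa 2-372 / Quantity: enzyme final amount 10 nM / Medium: HEPES buffer, pH 7.5, plus ascorbate / Doses: one test concentration per compound / Incubation: 30 min reaction, 60 min detection, RT / Measured by: LANCE TR-FRET / Read-out: inhibition from TR-FRET ratio decrease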
IDH1 R132H inh: inhibitors of human IDH1 R132H | inhibition, % at 10 µM | IDH1 R132H reductase, diaphorase/resazurin fluorescence, 60 min | hit rate 0.18% among 70,000 | O75874; in the data active = inhibition above about 34%; inconclusive = no clear call, values can overlap the other calls; inactive = below about 11%;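 note: 0% = DMSO and 100% = no enzyme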
T cruzi growth-2: inhibitors of T. cruzi proliferation | shares compounds with T cruzi growth-1 | T. cruzi beta-gal in NIH3T3, GalScreen luminescence, 90 h | inhibition, % at 8.35 µM | hit rate 72% among 5,600 | AID 651739;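 active = mean replicate inhibition above about 95% and at least 55% of replicates individually reaching it, limit read from the data; inconclusive = only one of the two criteria is met; inactive = neither criterion is met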
T cruzi growth-3: inhibitors of T. cruzi proliferation; shares compounds with T cruzi growth-1; T. cruzi beta-gal in NIH3T3, GalScreen luminescence, 90 h; inhibition, % at 2.09 µM; hit rate 21% among 5,600; AID 651740;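 active = mean inhibition above about 95%, with at least 55% of replicates also reaching it, limit read from the data; inconclusive = meets just one of the two conditions; inactive = meets neither condition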;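 note: plate controls were neutral control median for no effect and positive control median for full effect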
NIH3T3 tox: NIH/3T3 (mouse) viability loss | shares compounds with T cruzi growth-1 | cytotoxicity (signal decrease), % at 8.35 µM | hit rate 14% among 5,600 | NIH/3T3 viability, CellTiter-Glo ATP luminescence, 90 h;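 active = mean signal decrease across replicates above about 35% based on untreated-well scatter, with enough replicates individually passing, limit read from the data; inconclusive = no rule stated though some were filed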;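 note: 0% = median of neutral control wells and 100% = median of positive control wells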
3T3 cytotox 2: NIH/3T3 (mouse) viability loss | shares compounds with T cruzi growth-1 | NIH/3T3 viability, CellTiter-Glo ATP luminescence, 90 h | inhibition, % at 24.9 µM | hit rate 56% among 5,600;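 active = mean loss of cell viability signal at or above a set limit, and enough replicates individually reaching it; inconclusive = meets only the mean limit or only the replicate share; inactive = meets neither condition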;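 note: 0% = median of neutral control wells and 100% = median of positive control wells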
An asterisk follows results filed as active; u = inconclusive; x = no result shown. The sample as a whole holds a higher share of hits than the screen did.

SMILES	T cruzi growth-1	GASC1 inh	IDH1 R132H inh	T cruzi growth-2	T cruzi growth-3	NIH3T3 tox	3T3 cytotox 2
CC(C)NC(=O)N1CCCCN2[C@H](CO)[C@@H](c3ccc(C#Cc4ccccc4F)cc3)[C@@H]2C1	102.2*	-0.7	x	108.2*	84.5	15.7	104.8*
N#Cc1ccccc1NC(=O)CN1CCC(C(N)=O)CC1	x	x	2.2	x	x	x	x
O=C(NC1CCCC1)N1CCCCN2[C@H](CO)[C@H](c3ccc(-c4ccccc4)cc3)[C@@H]2C1	112.7*	1.5	x	113.4*	78.7	-16.8	63.0*
COc1ccc(CN(C)C[C@@H]2Oc3ccc(NC(=O)Nc4cccc5ccccc45)cc3C(=O)N([C@@H](C)CO)C[C@H]2C)cc1	52.0	-1.9	-5.8	x	x	x	x
C[C@H]1CN([C@@H](C)CO)C(=O)c2c(c3ccccc3n2C)-c2ccccc2CO[C@@H]1CN(C)C(=O)[C@@H](Cc1ccccc1)N(C)C	-8.7	-0.1	x	x	x	x	x
CCCNC(=O)N(C)C[C@@H]1Oc2cc(C#Cc3cccc(F)c3)ccc2S(=O)(=O)N([C@@H](C)CO)C[C@H]1C	108.0*	0.0	7.5	99.9*	56.9	53.8*	66.9*
CNC(=S)N(Cc1ccco1)C1CC(=O)N(c2ccc(C(=O)OC)cc2)C1=O (stereo not given)	x	x	0.3	x	x	x	x
CCN(CC(N)=O)S(=O)(=O)c1ccc2ccccc2c1	x	x	-0.5	x	x	x	x
CCc1nc2sc3c(c2c2nnc(SCC(=O)OC)n12)CCC3	x	x	0.9	x	x	x	x
O=C(c1ccc(F)cc1)N1CC[C@@H]2[C@@H](CO)Nc3ccc(-c4ccccc4F)cc3[C@@H]21	109.8*	-2.0	x	104.3*	85.4	26.6	71.1*
O=C(Cn1cnc2scc(-c3ccccc3)c2c1=O)Nc1ccc(F)cc1	x	x	-0.4	x	x	x	x
C[C@@H]1CN([C@@H](C)CO)C(=O)c2cc(NC(=O)c3ccncc3)ccc2O[C@@H](C)CCCCO[C@@H]1CN(C)C(=O)c1ccccc1	48.1	2.9	2.0	x	x	x	x
C[C@@H]1CN([C@@H](C)CO)C(=O)c2cc(NC(=O)Nc3ccc4c(c3)OCO4)ccc2O[C@@H](C)CCCCO[C@H]1CN(C)C	100.4*	0.3	-0.5	112.1*	7.8	-2.6	5.5
C[C@H](CO)N1C[C@H](C)[C@H](CN(C)S(=O)(=O)c2ccc(Cl)cc2)Oc2ccc(NC(=O)CCN3CCOCC3)cc2C1=O	60.9	0.7	0.6	x	x	x	x
O=C(Nc1cc(F)ccc1F)N1CCCCN2[C@H](CO)[C@@H](c3ccc(-c4ccccc4)cc3)[C@@H]2C1	87.0	-1.3	x	x	x	x	x
COCCNC(=O)[C@@H]1[C@@H](CO)[C@@H]2Cn3c(ccc(-c4ccccc4F)c3=O)[C@@H]2N1C(=O)C1CCCC1	-84.1	1.0	x	x	x	x	x
C[C@@H]1CN([C@@H](C)CO)C(=O)c2ccccc2-c2ccccc2CO[C@@H]1CN(C)Cc1ccncc1	u	1.5	-0.1	38.0	-30.3	11.3	u
C[C@H](CO)N1C[C@H](C)[C@@H](CN(C)Cc2ccccc2F)Oc2cc(C#CCN(C)C)ccc2S1(=O)=O	104.8*	-4.8	1.4	104.9*	66.5	55.2*	104.3*
C[C@@H]1CCCCO[C@@H](CN(C)Cc2ccc(Cl)c(Cl)c2)[C@@H](C)CN([C@@H](C)CO)C(=O)c2cc(NC(=O)Nc3ccc(F)cc3)ccc2O1	108.6*	0.5	x	u	109.3*	3.8	27.1
C[C@H](CO)N1C[C@H](C)[C@@H](CN(C)Cc2ccncc2)Oc2c(NC(=O)c3ccncc3)cccc2C1=O	44.4	0.0	-0.1	x	x	x	x
C[C@H]1CN([C@@H](C)CO)C(=O)c2cc(NC(=O)Cc3cn(C)c4ccccc34)ccc2O[C@@H]1CN(C)Cc1ccc(C(F)(F)F)cc1	93.1	1.0	-0.3	x	x	x	x
O=C(C[C@H]1CC[C@@H]2[C@H](COC[C@H](O)CN2Cc2cc(F)ccc2F)O1)N[C@@H]1CCN(Cc2ccccc2)C1	129.8*	0.3	x	67.0	7.5	-18.4	-5.2
O=C(Nc1cccc(F)c1)N1CCCCN2[C@H](CO)[C@@H](c3ccc(C#CC4CC4)cc3)[C@H]2C1	112.2*	-1.6	x	106.9*	80.1	26.0	104.0*
N#C[C@H]1N[C@H](CO)[C@H]1c1ccc(C#Cc2cccnc2)cc1	79.0	-2.2	x	x	x	x	x
